Common to all, as to type: functional
The test system of experiment [1] is Enterococcus faecium. The experiment is described as follows: Antibacterial activity against Enterococcus faecium NCTC 7171 incubated for 16 to 20 hrs by microdilution method. A digest of the protocol: (§1)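 CLSI broth microdilution. 2-fold serial dilutions were made in cation-adjusted Mueller–Hinton broth, with 5% lysed horse blood added for Streptococcus strains, in triplicate. Inoculum 5×10^5 CFU/mL. Plates incubated 36 °C for 16–20 h. MIC taken as the lowest concentration visibly inhibiting growth.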

The test system of experiment [2] is Klebsiella pneumoniae. Briefly: Antibacterial activity against Klebsiella pneumoniae ATCC 700603 incubated for 16 to 20 hrs by microdilution method. The method, boiled down:
as §1

In experiment [3] the test system is Acinetobacter baumannii. The experiment is described as follows: Antibacterial activity against Acinetobacter baumannii ATCC 17961 incubated for 16 to 20 hrs by microdilution method. A digest of the protocol: as §1
Background: Dilution methods test growth across graded concentrations, often in twofold steps.

In experiment [4] the test system is Pseudomonas aeruginosa. The experiment is described as follows: Antibacterial activity against Pseudomonas aeruginosa […] incubated for 16 to 20 hrs by microdilution method. The method, boiled down: as §1
For experiment [5], the system named is Escherichia coli. Briefly: Antibacterial activity against Escherichia coli ATCC 25922 incubated for 16 to 20 hrs by microdilution method. A digest of the protocol: as §1
Experiment [6] concerns Klebsiella aerogenes. Briefly: Antibacterial activity against Enterobacter aerogenes ATCC 35029 incubated for 16 to 20 hrs by microdilution method. The method, boiled down: as §1

On to `O=C(O)c1cccc(-n2c(/C=C/c3ccc(Cl)cc3)nc3ccncc3c2=O)c1`, for which the MIC – broadly, the lowest concentration found to suppress growth – in experiment [1] is at least 8 µg/mL; in experiment [2] it was at least 16 µg/mL; in experiment [3], at least 16 µg/mL; in experiment [4], at least 16 µg/mL; in experiment [5], at least 16 µg/mL; in experiment [6] it was at least 16 µg/mL.
As for `COC(=O)Cc1ccc(/C=C/c2nc3ccccc3c(=O)n2-c2cccc(C(=O)O)c2)cc1`, the MIC is at least 8 µg/mL in experiment [1]; at least 16 µg/mL in experiment [2]; at least 16 µg/mL in experiment [3]; at least 16 µg/mL in experiment [4]; at least 16 µg/mL in experiment [5]; at least 16 µg/mL in experiment [6].
As for `O=c1c2ccccc2nc(/C=C/c2cccc([N+](=O)[O-])c2)n1-c1cccc(O)c1`, the minimum inhibitory concentration (MIC) in experiment [1] was at least 8 µg/mL; in experiment [2], at least 16 µg/mL; in experiment [3] it was at least 16 µg/mL; in experiment [4] it was at least 16 µg/mL; in experiment [5], at least 16 µg/mL; in experiment [6] it was at least 16 µg/mL.
As to `N#Cc1ccc(/C=C/c2nc3ccccc3c(=O)n2-c2cccc(F)c2)cc1`, the MIC in experiment [1] was at least 8 µg/mL; in experiment [2] it was at least 16 µg/mL; in experiment [3], at least 16 µg/mL; in experiment [4], at least 16 µg/mL; in experiment [5], at least 16 µg/mL; in experiment [6], at least 16 µg/mL.
On to `O=c1c2ccccc2nc(/C=C/c2cccc(F)c2)n1-c1cccc(O)c1`, for which the MIC in experiment [1] was at least 8 µg/mL; in experiment [2] it was at least 16 µg/mL; in experiment [3], at least 16 µg/mL; in experiment [4], at least 16 µg/mL; in experiment [5], at least 16 µg/mL; in experiment [6] it was at least 16 µg/mL.
`Nc1cccc(-n2c(/C=C/c3ccc(F)cc3)nc3ccccc3c2=O)c1`: the MIC in experiment [1] was at least 8 µg/mL; in experiment [2] it was at least 16 µg/mL; in experiment [3], at least 16 µg/mL; in experiment [4], at least 16 µg/mL; in experiment [5], at least 16 µg/mL; in experiment [6] it was at least 16 µg/mL.
For the compound `CC(C)c1ccc(/C=C/c2nc3ccccc3c(=O)n2-c2cccc(O)c2)cc1`, the MIC was at least 8 µg/mL in experiment [1]; at least 16 µg/mL in experiment [2]; at least 16 µg/mL in experiment [3]; at least 16 µg/mL in experiment [4]; at least 16 µg/mL in experiment [5]; at least 16 µg/mL in experiment [6].
Regarding `CC(C)Nc1cccc(-n2c(/C=C/c3ccc(C#N)cc3)nc3ccccc3c2=O)c1`, the MIC in experiment [1] is at least 8 µg/mL; in experiment [2], at least 16 µg/mL; in experiment [3], at least 16 µg/mL; in experiment [4] it was at least 16 µg/mL; in experiment [5], at least 16 µg/mL; in experiment [6] it was at least 16 µg/mL.
As to `O=C(O)c1cccc(-n2c(/C=C/c3ccc(F)c(Cl)c3)nc3ccccc3c2=O)c1`, the MIC in experiment [1] is at least 8 µg/mL; in experiment [2] it was at least 16 µg/mL; in experiment [3] it was at least 16 µg/mL; in experiment [4], at least 16 µg/mL; in experiment [5], at least 16 µg/mL; in experiment [6], at least 16 µg/mL.
With `CS(=O)(=O)NCc1cccc(-n2c(/C=C/c3ccc(C#N)cc3)nc3ccccc3c2=O)c1`, the MIC was at least 8 µg/mL in experiment [1]; at least 16 µg/mL in experiment [2]; at least 16 µg/mL in experiment [3]; at least 16 µg/mL in experiment [4]; at least 16 µg/mL in experiment [5]; at least 16 µg/mL in experiment [6].
`NC(=O)c1cccc(-n2c(/C=C/c3ccc(F)cc3)nc3ccncc3c2=O)c1`: the MIC is at least 8 µg/mL in experiment [1]; at least 16 µg/mL in experiment [2]; at least 16 µg/mL in experiment [3]; at least 16 µg/mL in experiment [4]; at least 16 µg/mL in experiment [5]; at least 16 µg/mL in experiment [6].
Turning to `COC(=O)Nc1cccc(-n2c(/C=C/c3ccc(C#N)cc3)nc3ccccc3c2=O)c1`, the MIC in experiment [1] is at least 8 µg/mL; in experiment [2], at least 16 µg/mL; in experiment [3], at least 16 µg/mL; in experiment [4], at least 16 µg/mL; in experiment [5] it was at least 16 µg/mL; in experiment [6], at least 16 µg/mL.
Consider `CC(=O)OCCCn1c(/C=C/c2ccc(C#N)cc2)nc2ccccc2c1=O`, for which the MIC in experiment [1] is at least 8 µg/mL; in experiment [2], at least 16 µg/mL; in experiment [3], at least 16 µg/mL; in experiment [4] it was at least 16 µg/mL; in experiment [5] it was at least 16 µg/mL; in experiment [6], at least 16 µg/mL.
Take `N#Cc1ccc(/C=C/c2nc3ccccc3c(=O)n2-c2cccc(C(=O)NCc3cccnc3)c2)cc1`: the MIC in experiment [1] is at least 8 µg/mL; in experiment [2] it was at least 16 µg/mL; in experiment [3], at least 16 µg/mL; in experiment [4], at least 16 µg/mL; in experiment [5] it was at least 16 µg/mL; in experiment [6], at least 16 µg/mL.
As to `N#Cc1ccc(/C=C/c2nc3ccccc3c(=O)n2-c2cccc(CC(=O)O)c2)cc1`, the MIC in experiment [1] is at least 8 µg/mL; in experiment [2], at least 16 µg/mL; in experiment [3], at least 16 µg/mL; in experiment [4], at least 16 µg/mL; in experiment [5] it was at least 16 µg/mL; in experiment [6] it was at least 16 µg/mL.
Take `COC(=O)CCNC(=O)c1cccc(-n2c(/C=C/c3ccc(C#N)cc3)nc3ccccc3c2=O)c1`: the MIC in experiment [1] is at least 8 µg/mL; in experiment [2], at least 16 µg/mL; in experiment [3], at least 16 µg/mL; in experiment [4], at least 16 µg/mL; in experiment [5], at least 16 µg/mL; in experiment [6], at least 16 µg/mL.
As to `O=C(NCCO)c1cccc(-n2c(/C=C/c3ccc(F)cc3)nc3ccccc3c2=O)c1`, the MIC was at least 8 µg/mL in experiment [1]; at least 16 µg/mL in experiment [2]; at least 16 µg/mL in experiment [3]; at least 16 µg/mL in experiment [4]; at least 16 µg/mL in experiment [5]; at least 16 µg/mL in experiment [6].
Consider `O=c1c2ccccc2nc(/C=C/c2ccc(F)cc2)n1-c1cccc([N+](=O)[O-])c1`, for which the MIC in experiment [1] was at least 8 µg/mL; in experiment [2] it was at least 16 µg/mL; in experiment [3], at least 16 µg/mL; in experiment [4], at least 16 µg/mL; in experiment [5], at least 16 µg/mL; in experiment [6] it was at least 16 µg/mL.
For `CC(=O)Oc1ccc(-n2c(/C=C/c3ccc([N+](=O)[O-])cc3)nc3ccccc3c2=O)cc1`, the MIC was at least 8 µg/mL in experiment [1]; at least 16 µg/mL in experiment [2]; at least 16 µg/mL in experiment [3]; at least 16 µg/mL in experiment [4]; at least 16 µg/mL in experiment [5]; at least 16 µg/mL in experiment [6].
On to `N#Cc1ccc(/C=C/c2nc3ccccc3c(=O)n2-c2cccc(C(=O)NCCC(=O)O)c2)cc1`, for which the MIC was at least 8 µg/mL in experiment [1]; at least 16 µg/mL in experiment [2]; at least 16 µg/mL in experiment [3]; at least 16 µg/mL in experiment [4]; at least 16 µg/mL in experiment [5]; at least 16 µg/mL in experiment [6].
In the case of `O=c1c2ccccc2nc(/C=C/C2CCCCC2)n1-c1cccc(O)c1`, the MIC in experiment [1] was at least 8 µg/mL; in experiment [2] it was at least 16 µg/mL; in experiment [3] it was at least 16 µg/mL; in experiment [4], at least 16 µg/mL; in experiment [5] it was at least 16 µg/mL; in experiment [6] it was at least 16 µg/mL.
For `O=c1c2cc(Br)ccc2nc(/C=C/c2ccc([N+](=O)[O-])cc2)n1-c1cccc(O)c1`, the MIC in experiment [1] was at least 8 µg/mL; in experiment [2] it was at least 16 µg/mL; in experiment [3] it was at least 16 µg/mL; in experiment [4], at least 16 µg/mL; in experiment [5] it was at least 16 µg/mL; in experiment [6] it was at least 16 µg/mL.
Regarding `N#Cc1ccc(/C=C/c2nc3ccncc3c(=O)n2-c2cccc(C(N)=O)c2)cc1`, the MIC is at least 8 µg/mL in experiment [1]; at least 16 µg/mL in experiment [2]; at least 16 µg/mL in experiment [3]; at least 16 µg/mL in experiment [4]; at least 16 µg/mL in experiment [5]; at least 16 µg/mL in experiment [6].
Regarding `O=c1c2cnccc2nc(/C=C/c2ccc(Cl)cc2)n1-c1cccc(O)c1`, the MIC is at least 8 µg/mL in experiment [1]; at least 16 µg/mL in experiment [2]; at least 16 µg/mL in experiment [3]; at least 16 µg/mL in experiment [4]; at least 16 µg/mL in experiment [5]; at least 16 µg/mL in experiment [6].

The record behind these values is ChEMBL document CHEMBL3817745, “Structure-Activity Relationship for the 4(3H)-Quinazolinone Antibacterials” (J Med Chem, 2016).
